Reference: ChEMBL document CHEMBL1126667, “CCK-B agonist or antagonist activities of structurally hindered and peptidase-resistant Boc-CCK4 derivatives” (J Med Chem, 1993)
Non-standard residues stand in square brackets, D forms with d. Residues, ends and D or L forms follow the SMILES beside them. *: point of attachment. NMe1Nal = CN[C@@H](Cc1cccc2ccccc12)C(=O)O; NMeW = CN[C@@H](Cc1c[nH]c2ccccc12)C(=O)O; 1Nal = N[C@@H](Cc1cccc2ccccc12)C(=O)O; 2Nal = N[C@@H](Cc1ccc2ccccc2c1)C(=O)O; Chg = N[C@H](C(=O)O)C1CCCCC1; Phg = N[C@H](C(=O)O)c1ccccc1; Nle = CCCC[C@H](N)C(=O)O; OtBu = CC(C)(C)O*

Assays:
Type in all cases: cell membranes
[1] = target: T1, Cholecystokinin receptor type A (Cavia porcellus, UniProt Q63931); assay: Affinity of compound on binding of [3H]pCCK-8 to the cholecystokinin type A receptor in guinea pig pancreatic membrane
T1 sequence (Q63931 whole entry): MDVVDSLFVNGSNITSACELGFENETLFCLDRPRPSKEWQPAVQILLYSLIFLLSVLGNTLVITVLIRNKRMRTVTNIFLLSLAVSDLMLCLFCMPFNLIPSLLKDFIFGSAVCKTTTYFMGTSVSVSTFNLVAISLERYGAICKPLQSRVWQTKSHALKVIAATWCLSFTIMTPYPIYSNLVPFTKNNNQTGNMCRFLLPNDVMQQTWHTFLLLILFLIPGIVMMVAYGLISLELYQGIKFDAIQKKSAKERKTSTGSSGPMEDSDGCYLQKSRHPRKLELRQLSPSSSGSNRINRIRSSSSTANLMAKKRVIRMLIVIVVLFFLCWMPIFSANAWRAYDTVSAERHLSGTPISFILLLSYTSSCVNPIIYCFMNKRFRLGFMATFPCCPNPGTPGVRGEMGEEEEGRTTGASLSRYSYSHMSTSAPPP
How it was run: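 Competition binding on guinea pig pancreatic membranes (0.2 mg protein/mL) using [3H]pCCK8 at 0.2 nM. Nonspecific binding defined with 1 μM CCK8. Reaction stopped by filtration over BSA-precoated GF/B filters and counted. KI derived by Cheng-Prusoff.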

[2] = target: T1, Cholecystokinin receptor type A; assay: Displacement of [3H]-pCCK-8 from cholecystokinin-A receptor in guinea pig pancreatic membrane
How it was run: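 Competition binding on guinea pig pancreatic membranes (0.2 mg protein/mL) using [3H]pCCK8 at 0.2 nM. Reaction stopped by filtration over BSA-precoated GF/B filters and counted. KI derived by Cheng-Prusoff.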

[3] = target: T2, Gastrin/cholecystokinin type B receptor (Rattus norvegicus, UniProt P30553); assay: Affinity of compound on binding of [3H]pCCK-8 to the cholecystokinin type B receptor in rat brain membrane
T2 sequence (P30553 whole entry): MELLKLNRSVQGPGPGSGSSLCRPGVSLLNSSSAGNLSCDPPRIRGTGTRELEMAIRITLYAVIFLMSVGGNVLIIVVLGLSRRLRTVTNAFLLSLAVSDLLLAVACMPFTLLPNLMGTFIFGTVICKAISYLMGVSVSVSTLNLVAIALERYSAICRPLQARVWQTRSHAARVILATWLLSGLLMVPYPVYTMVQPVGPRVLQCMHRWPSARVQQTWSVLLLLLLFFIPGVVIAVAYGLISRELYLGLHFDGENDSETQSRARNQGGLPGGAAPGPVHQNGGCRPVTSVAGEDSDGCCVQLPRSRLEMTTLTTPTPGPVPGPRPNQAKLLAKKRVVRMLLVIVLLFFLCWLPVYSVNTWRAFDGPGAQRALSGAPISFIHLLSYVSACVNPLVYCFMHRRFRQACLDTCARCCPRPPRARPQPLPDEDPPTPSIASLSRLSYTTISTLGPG
How it was run: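 Brain membranes (0.6 mg protein/mL; rat or guinea pig) incubated with 0.2 nM [3H]pCCK8 in 50 mM Tris-HCl pH 7.4, 5 mM MgCl2, 0.2 mg/mL bacitracin, 60 min at 25 °C. Filtered on BSA-precoated GF/B filters and counted. KI by Cheng-Prusoff; mean ± SEM of three experiments, each in triplicate.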

Row | Structure (SMILES) | Ki [1] [nM] | Ki [2] [nM] | Ki [3] [nM]
1 | CN(C(=O)[C@H](Cc1ccccc1)NC(=O)[C@H](CC(=O)O)NC(=O)[C@@H](N)Cc1ccccc1)[C@@H](Cc1c[nH]c2ccccc12)C(=O)OC(C)(C)C | 3200 | – | –
2 | CN(C(=O)[C@H](Cc1ccccc1)NC(=O)[C@H](CC(=O)O)NC(=O)[C@@H](N)Cc1ccccc1)[C@H](Cc1c[nH]c2ccccc12)C(=O)OC(C)(C)C | 8000 | – | –
3 | CCCC[C@H](NC(=O)[C@H](CC(=O)O)NC(=O)[C@@H](N)Cc1cccc2ccccc12)C(=O)N(C)[C@@H](Cc1c[nH]c2ccccc12)C(=O)OC(C)(C)C | – | 1200 | –
4 | CN(C)[C@@H](Cc1cccc2ccccc12)C(=O)N[C@@H](CC(=O)O)C(=O)N[C@H](C(=O)N[C@@H](Cc1c[nH]c2ccccc12)C(=O)OC(C)(C)C)C1CCCCC1 | – | 5400 | –
5 | CN(C)[C@@H](Cc1cccc2ccccc12)C(=O)N[C@@H](CC(=O)O)C(=O)N[C@H](C(=O)N[C@@H](Cc1c[nH]c2ccccc12)C(=O)OC(C)(C)C)c1ccccc1 | – | 1000 | 51
6 | CCCC[C@H](NC(=O)[C@H](CC(=O)O)NC(=O)[C@H](Cc1cccc2ccccc12)N(C)C)C(=O)N(C)[C@@H](Cc1c[nH]c2ccccc12)C(=O)OC(C)(C)C | – | 520 | –
7 | CCCC[C@H](NC(=O)[C@H](CC(=O)O)NC(=O)[C@@H](N)Cc1cccc2ccccc12)C(=O)N(C)[C@H](Cc1c[nH]c2ccccc12)C(=O)OC(C)(C)C | – | 6300 | –
8 | CCCC[C@H](NC(=O)[C@H](CC(=O)O)NC(=O)[C@@H](N)Cc1ccccc1)C(=O)N(C)[C@@H](Cc1c[nH]c2ccccc12)C(=O)OC(C)(C)C (H-FD[Nle][NMeW]-OtBu) | – | > 5000 | –
9 | CC(C)(C)OC(=O)[C@H](Cc1c[nH]c2ccccc12)NC(=O)[C@H](Cc1ccccc1)NC(=O)[C@H](CC(=O)O)NC(=O)[C@@H](N)Cc1cccc2ccccc12 (H-[1Nal]DFW-OtBu) | – | 2400 | –
10 | CN(C(=O)[C@H](Cc1ccccc1)NC(=O)[C@H](CC(=O)O)NC(=O)[C@@H](N)Cc1cccc2ccccc12)[C@@H](Cc1c[nH]c2ccccc12)C(=O)OC(C)(C)C (H-[1Nal]DF[NMeW]-OtBu) | – | 3500 | –
11 | CC(C)(C)OC(=O)[C@H](Cc1c[nH]c2ccccc12)NC(=O)[C@@H](NC(=O)[C@H](CC(=O)O)NC(=O)[C@@H](N)Cc1cccc2ccccc12)C1CCCCC1 (H-[1Nal]D[Chg]W-OtBu) | – | 1400 | –
12 | CN(C(=O)[C@@H](NC(=O)[C@H](CC(=O)O)NC(=O)[C@@H](N)Cc1cccc2ccccc12)C1CCCCC1)[C@@H](Cc1c[nH]c2ccccc12)C(=O)OC(C)(C)C (H-[1Nal]D[Chg][NMeW]-OtBu) | 2100 | – | –
13 | CC(C)(C)OC(=O)[C@H](Cc1c[nH]c2ccccc12)NC(=O)[C@@H](NC(=O)[C@H](CC(=O)O)NC(=O)[C@@H](N)Cc1cccc2ccccc12)c1ccccc1 (H-[1Nal]D[Phg]W-OtBu) | – | 990 | –
14 | CN(C(=O)[C@@H](NC(=O)[C@H](CC(=O)O)NC(=O)[C@@H](N)Cc1cccc2ccccc12)c1ccccc1)[C@@H](Cc1c[nH]c2ccccc12)C(=O)OC(C)(C)C (H-[1Nal]D[Phg][NMeW]-OtBu) | – | 830 | –
15 | CCCC[C@H](NC(=O)[C@H](CC(=O)O)NC(=O)[C@@H](N)Cc1ccc2ccccc2c1)C(=O)N(C)[C@@H](Cc1c[nH]c2ccccc12)C(=O)OC(C)(C)C (H-[2Nal]D[Nle][NMeW]-OtBu) | – | 4200 | –
16 | CCCC[C@H](NC(=O)[C@H](CC(=O)O)NC(=O)[C@H](Cc1cccc2ccccc12)NC)C(=O)N(C)[C@@H](Cc1c[nH]c2ccccc12)C(=O)OC(C)(C)C (H-[NMe1Nal]D[Nle][NMeW]-OtBu) | – | 1200 | –
17 | CCCC[C@H](NC(=O)[C@H](CC(=O)O)NC(=O)[C@@H](N)Cc1ccccc1)C(=O)N[C@H](Cc1c[nH]c2ccccc12)C(=O)OC(C)(C)C (stereo in doubt; 13) | – | 1100 | –
